Experimental data taken from the array DNA melting data of Ke et al. (doi:10.1101/2024.01.08.574731).

Experiments:
[1] = folding enthalpy; higher = less favourable; fluorescence melt of hairpins on a sequencing array, two-state fit; details: sodium 0.088 M
Outline: (§1)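 Library hairpins on a sequenced MiSeq flow cell carried annealed Cy3 and quencher oligos, and their Cy3 fluorescence was imaged in 50 mM Na-HEPES pH 8.0 with 25 mM NaCl, in 2.5 °C steps up to 60 °C. Signals were normalised to Cy3 before quenching and to control constructs. Melting temperature and folding enthalpy were obtained from bootstrapped two-state fits, combined by inverse-variance weighting across four replicates, and the fitted temperatures were then raised by 9.35 °C to match UV melts.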

[2] = melting temperature; fluorescence melt of hairpins on a sequencing array, two-state fit, raised by 9.35 °C to match UV melts; details: sodium 0.088 M
Outline: as §1

| Sequence | folding enthalpy [1] | Tm [2] |
| --- | --- | --- |
| GGACTACGAAAGTATTCC (((.(((....))).))) | -34.8 kcal/mol | 39.2 °C |
| GGTAGGGGAAACCTTACC ((((.((....)).)))) | -30.5 kcal/mol | 44.1 °C |
| GTACCCGAAAGGGTTAC ((((((....))).))) | -13.4 kcal/mol | 46.4 °C |
| GCAGGCGAAAGCCATTGC ((((((....)))..))) | -13.2 kcal/mol | 42.7 °C |
| GTACACGAAAGTGCTTAC ((((((....)))..))) | -11.9 kcal/mol | 33.3 °C |
| GGCTCCGAAAGGAAAGCC ((((((....)))..))) | -30.1 kcal/mol | 54.3 °C |
| GCAGTCGGAAACGGTTGC (((..((....))..))) | -25.8 kcal/mol | 42.4 °C |
| GTGGACGGAAACACCCAC ((((..(....)..)))) | -12.2 kcal/mol | 30.4 °C |
| GTAGTAGGAAACCACTAC (((((.(....).))))) | -28.9 kcal/mol | 35 °C |
| GCGCATGGAAACGTGCGC (((((.(....).))))) | -41 kcal/mol | 66.6 °C |
| GCGAGCGAAAGCTACCGC ((((((....)))..))) | -18.8 kcal/mol | 48.1 °C |
| GTTTGCGAAAGCAAGAAC ((((((....)))..))) | -10 kcal/mol | 36.7 °C |
| GGTGAGGGAAACCTTGCC ((..(((....)))..)) | -21.7 kcal/mol | 41.8 °C |
| GAGGGCGAAAGCCTTCTC ((((((....)))..))) | -16.6 kcal/mol | 52 °C |
| GCACGGCGAAAGCCTGGC ((..(((....)))..)) | -15.2 kcal/mol | 51.7 °C |
| GTTGCACGAAAGTGAAC (((.(((....)))))) | -14.1 kcal/mol | 39.2 °C |
| GCTGACCGAAAGGTAAGC (((.(((....))).))) | -33.5 kcal/mol | 57.8 °C |
| GCTGCCGAAAGGCAGAGC ((((((....)))..))) | -10 kcal/mol | 67.1 °C |
| GATCTGAGACAGATC ((((((...)))))) | -42.3 kcal/mol | 46.8 °C |
| GAGATGGGAAACTATCTC (((((.(....).))))) | -32 kcal/mol | 40.7 °C |
| GTCGACCGAAAGGTAGAC (((.(((....))).))) | -36.4 kcal/mol | 59.8 °C |
| GATCATCTATATGATC ((((((....)))))) | -36.2 kcal/mol | 47.9 °C |
| GCAAAGGGAAACCTCTGC (((.(((....))).))) | -19.1 kcal/mol | 33.8 °C |

| Sequence | folding enthalpy [1] | Tm [2] |
| --- | --- | --- |
| GGTCGTGGAAACACGGTC (..((((....))))..) | -15.8 kcal/mol | 41.4 °C |
| GACTCTACGAAAGTAGTC (((..(((....)))))) | -10.9 kcal/mol | 30.1 °C |
| GTCCGGGGAAACCTGGAC ((((.((....)).)))) | -36.6 kcal/mol | 55.5 °C |
| GGACCTCCGAAAGGATCC (((..(((....)))))) | -13.3 kcal/mol | 28.7 °C |
| GGTGTGGGAAACTGCACC ((((..(....)..)))) | -26.3 kcal/mol | 47.7 °C |
| GGAGGTACGAAAGTATCC (((..(((....)))))) | -13 kcal/mol | 32.9 °C |
| GGATAGGGAAACCTGTCC (((.(((....))).))) | -30.9 kcal/mol | 48.2 °C |
| GCTCATGAAAATGAGC ((((((....)))))) | -38.5 kcal/mol | 63.6 °C |
| GGGATCGAAAGATGCCC ((((((....))).))) | -46.8 kcal/mol | 50.3 °C |
| GTGTCCGAAAGGATCAC ((((((....))).))) | -25.2 kcal/mol | 51 °C |
| GCCTACCGAAAGGTCGGC (((.(((....))).))) | -39.7 kcal/mol | 56.5 °C |
| GGGCGGGGAAACCCGTCC ((.((((....)))).)) | -37.3 kcal/mol | 65 °C |
| GATCCTCTGAAGGATC ((((((....)))))) | -36.8 kcal/mol | 51.6 °C |
| GATCGACTTCTCGATC ((((((....)))))) | -41 kcal/mol | 51.5 °C |
| GACCGAGGAAACTCGACC (..((((....))))..) | -14.3 kcal/mol | 26.6 °C |
| GACGCGCGAAAGCGGTC (((.(((....)))))) | -14 kcal/mol | 55 °C |
| GCACGTCGAAAGACTGC (((.(((....)))))) | -27.5 kcal/mol | 56.5 °C |
| GCTGCTCGAAAGAGGAGC (((.(((....))).))) | -38.9 kcal/mol | 59.6 °C |
| GTGCGGGGAAACCTGCAC ((((.((....)).)))) | -29.3 kcal/mol | 58.7 °C |
| CGCCCGGAAACGGTCGCG ((((((....)))..))) | -21.2 kcal/mol | 50.1 °C |
| GTTTGTACGAAAGTAAAC (((..(((....)))))) | -24.3 kcal/mol | 32.8 °C |
| GTGAAGGGAAACCTTCAC (((((((....))))))) | -46.1 kcal/mol | 60 °C |
| GGGAGTGGAAACGTTCCC ((((..(....)..)))) | -16.5 kcal/mol | 36.2 °C |

| Sequence | folding enthalpy [1] | Tm [2] |
| --- | --- | --- |
| GTGTTAGGAAACCAACAC (((((.(....).))))) | -28.9 kcal/mol | 40 °C |
| GCGTCGCGAAAGCAATGC ((.(.((....)).).)) | -21.6 kcal/mol | 43.9 °C |
| GGAGTTACGAAAGTATCC (((..(((....)))))) | -9.09 kcal/mol | 26.1 °C |
| GTTGCTGCGAAAGCAAAC (((..(((....)))))) | -14.3 kcal/mol | 37.8 °C |
| GATTCTGGAAACAGAGTC ((.((((....)))).)) | -30.2 kcal/mol | 38.3 °C |
| GTAGTCGAAAGACATAC ((((((....))).))) | -16.2 kcal/mol | 35.2 °C |
| GTCTGAGGAAACTCAAAC ((.((((....)))).)) | -11.3 kcal/mol | 24.5 °C |
| GACTTGGGAAACTGAGTC ((((..(....)..)))) | -32 kcal/mol | 33.5 °C |
| GCCACAACGAAAGTTGGC (((..(((....)))))) | -15.3 kcal/mol | 48.5 °C |
| GTAGCTCCGAAAGGATAC (((..(((....)))))) | -14.6 kcal/mol | 25.4 °C |
| GTGGTGGCGAAAGCCCAC (((..(((....)))))) | -14.8 kcal/mol | 53.5 °C |
| GCTTCCGAAAGGACCAGC ((((((....)))..))) | -14.2 kcal/mol | 31.2 °C |
| GTACGCCGAAAGGCTAC (((.(((....)))))) | -15.1 kcal/mol | 47.6 °C |
| AGCTAGAAATAGCT (((((....))))) | -14.9 kcal/mol | 41.3 °C |
| GCCATTCGAAAGAACGGC (((.(((....))).))) | -40.1 kcal/mol | 49.6 °C |
| GGTCGGCGAAAGCCAACC (((.(((....))).))) | -21 kcal/mol | 55.3 °C |
| GCAGGGGGAAACCCCCAC (..((((....))))..) | -9.57 kcal/mol | 33.1 °C |
| GATCGTGGTACGATC ((((((...)))))) | -34.7 kcal/mol | 58.2 °C |
| GTGGGAGGAAACTCCTAC ((.((((....)))).)) | -25.1 kcal/mol | 46.8 °C |
| GTGTGTTCGAAAGAACAC (((..(((....)))))) | -15.7 kcal/mol | 64.2 °C |
| GGAGAGGGAAACCTCTTC (.(((((....))))).) | -21.5 kcal/mol | 45.8 °C |
| GGTTCCGAAAGGAAGACC ((((((....)))..))) | -15.1 kcal/mol | 42.1 °C |
